The text below walks through data of ChEMBL document CHEMBL3046220, “Bioactive saponin from tea seed pomace with inhibitory effects against Rhizoctonia solani” (J Agric Food Chem, 2010).

The test system of test [1] is Rhizoctonia solani. Briefly: Antifungal activity against Rhizoctonia solani AG-4 assessed as inhibition of mycelial growth at 27 degC measured after 48 hr. The test is classed as functional, organism-based.
The subject of test [2] is Rhizoctonia solani. As to the kind of experiment: Antifungal activity against Rhizoctonia solani AG-4 assessed as inhibition of colony size at 60 ppm at 27 degC measured after 48 hr. In kind it is functional. To be noted: AG-4, 48 h. The procedure, abridged:
(§1)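 R. solani AG-4 RST-04 was kept on PDA slants. Samples were dissolved in distilled water, with distilled water as the control. Growth was on PDA plates at 27 °C for 48 h. Colony size was measured as mean ± SE (n = 8). Inhibition % = [(control colony size − treatment colony size)/control colony size] × 100. Groups were compared by Duncan's multiple-range test (p = 0.05).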

Test [3] relates to Rhizoctonia solani. Briefly: Antifungal activity against Rhizoctonia solani AG-4 assessed as inhibition of colony size at 10 ppm at 27 degC measured after 48 hr. In kind it is functional. To be noted: AG-4, 48 h. Summed up:
as §1

For test [4], the system named is Rhizoctonia solani. As to the kind of experiment: Antifungal activity against Rhizoctonia solani AG-4 assessed as inhibition of colony size at 100 ppm at 27 degC measured after 48 hr. In kind it is functional. To be noted: AG-4, 48 h. The procedure, abridged: as §1
In test [5] the test system is Rhizoctonia solani. As to the kind of experiment: Antifungal activity against Rhizoctonia solani AG-4 assessed as inhibition of colony size at 30 ppm at 27 degC measured after 48 hr. The test is classed as functional. Conditions: AG-4, 48 h. Summed up:
as §1

Test [6] deals with Rhizoctonia solani. Briefly: Antifungal activity against Rhizoctonia solani AG-4 assessed as inhibition of colony size at 125 ppm at 27 degC measured after 48 hr. To be noted: AG-4, 48 h. The test is classed as functional. The procedure, abridged: as §1
Test [7] deals with Rhizoctonia solani. As to the kind of experiment: Antifungal activity against Rhizoctonia solani AG-4 assessed as inhibition of colony size at 25 ppm at 27 degC measured after 48 hr. The test is classed as functional. Conditions: AG-4, 48 h. The procedure, abridged:
(§2)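 R. solani AG-4 RST-04 was grown on potato dextrose agar plates at 27 °C for 48 h, with the reference fungicide tested across 0.25-250 ppm. Samples were dissolved in distilled water, and plates given distilled water alone served as control. Colony size was read as the mean of n = 8. Inhibition (%) = [(control colony size − treated colony size)/control colony size] × 100.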

Test [8] deals with Rhizoctonia solani. Briefly: Antifungal activity against Rhizoctonia solani AG-4 assessed as inhibition of colony size at 0.25 ppm at 27 degC measured after 48 hr. The test is classed as functional. Conditions: AG-4, 48 h. Summed up: as §2
For test [9], the system named is Rhizoctonia solani. Briefly: Antifungal activity against Rhizoctonia solani AG-4 assessed as inhibition of colony size at 2.5 ppm at 27 degC measured after 48 hr. To be noted: AG-4, 48 h. The test is classed as functional. The procedure, abridged: as §2
Test [10] relates to Rhizoctonia solani. As to the kind of experiment: Antifungal activity against Rhizoctonia solani AG-4 assessed as inhibition of colony size at 250 ppm at 27 degC measured after 48 hr. The test is classed as functional. Conditions: AG-4, 48 h. The procedure, abridged:
as §2

For orientation: inhibition means the change of the read-out against control, counted positive when it falls. For `C/C=C(/C)C(=O)O[C@H]1CC(C)(C)C[C@H]2C3=CC[C@@H]4[C@@]5(C)CC[C@H](O[C@@H]6O[C@H](C(=O)O)[C@@H](O)[C@H](O[C@@H]7OC[C@H](O)[C@H](O)[C@H]7O[C@@H]7O[C@H](CO)[C@@H](O)[C@H](O)[C@H]7O)[C@H]6O[C@@H]6O[C@H](CO)[C@H](O)[C@H](O)[C@H]6O)[C@@](C)(C=O)[C@@H]5CC[C@@]4(C)[C@]3(C)C[C@@H](O)[C@@]12CO` [CAMELLIASAPONIN B1], the IC50 in the test on Rhizoctonia solani [1] came to 55.7 ppm. In addition, the inhibition at 60 ppm in the test on Rhizoctonia solani [2] was 56.5%. The inhibition at 10 ppm in the test with Rhizoctonia solani [3] amounted to 6.43%. The inhibition at 100 ppm in the test on Rhizoctonia solani [4] was 63.4%. Besides, the inhibition at 30 ppm with Rhizoctonia solani [5] was found to be 46.8%.
As to `C[C@@H]1O[C@@H](OC[C@H]2O[C@@H](Oc3c(-c4ccc(O)cc4)oc4cc(O)cc(O)c4c3=O)[C@H](O[C@@H]3O[C@H](CO)[C@H](O)[C@H](O)[C@H]3O)[C@@H](O)[C@@H]2O)[C@H](O)[C@H](O)[C@H]1O` [CAMELLIASIDE A], the IC50 with Rhizoctonia solani [1] is more than 125 ppm. In addition, in the test on Rhizoctonia solani [6], the inhibition at 125 ppm is -14.7%.
The corresponding values for `C[C@@H]1O[C@@H](OC[C@H]2O[C@@H](Oc3c(-c4ccc(O)cc4)oc4cc(O)cc(O)c4c3=O)[C@H](O[C@@H]3OC[C@@H](O)[C@H](O)[C@H]3O)[C@@H](O)[C@@H]2O)[C@H](O)[C@H](O)[C@H]1O` [CAMELLIASIDE B] are more than 125 ppm and -14.5%.
In the case of `O=C(Nc1ccccc1)N(Cc1ccc(Cl)cc1)C1CCCC1` [PENCYCURON], the IC50 in the test with Rhizoctonia solani [1] is reported as less than 0.25 ppm. Also, in the test on Rhizoctonia solani [7], the inhibition at 25 ppm came out at 83.9%. The inhibition at 0.25 ppm with Rhizoctonia solani [8] was 66.6%. Further, the inhibition at 2.5 ppm in the test with Rhizoctonia solani [9] is 73.6%. Also, the inhibition at 250 ppm with Rhizoctonia solani [10] was 81.9%.
